In ChEMBL document CHEMBL2440086 (Bioorg Med Chem, 2013):

Legend:
[1] = Inhibition of bovine brain tubulin polymerization after 20 mins by turbidimetric analysis; parameters: species or system Bos taurus
How it was run: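 Bovine brain tubulin 10 µM (1 mg/mL) in 0.8 M monosodium glutamate pH 6.6, 4% DMSO, with varying compound, preincubated 15 min at 30 °C. Chilled, GTP added to 0.4 mM, then temperature jumped 0→30 °C. Turbidity followed at 350 nm for 30 min.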

SK-OV-3 = assay: Cytotoxicity against human SKOV3 cells after 48 hrs by SRB assay; format: functional; conditions: SK-OV-3, 48 h
How it was run: (§1)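 Cells in 5% FBS/RPMI1640 with 1% gentamicin, plated and grown 24 h, then given serial compound dilutions for 48 h. Fixed with trichloroacetic acid, stained with sulforhodamine B, read by optical density.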

DU-145 = assay: Cytotoxicity against human DU145 cells after 48 hrs by SRB assay; format: functional; conditions: DU-145, 48 h; how it was run: as §1
Tubulin (Homo sapiens) [2] = target: T1, Tubulin (Homo sapiens) (UniProt P68371+Q9H4B7+P0DPH7+P68366+Q13509+Q71U36+P04350+Q3ZCM7+P07437+P68363+Q9BQE3+Q6PEY2+Q13885+Q9BVA1+Q9BUF5); assay: Displacement of [3H]colchicine from tubulin (unknown origin) at 5 uM after 10 mins by scintillation counting analysis; format: protein-complex assay
How it was run: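 Mixtures: 1.0 µM tubulin, 5.0 µM [3H]colchicine, 5% DMSO, inhibitor 5.0 µM, with 1.0 M monosodium glutamate pH 6.6, 0.5 mg/mL BSA, 0.1 M glucose-1-phosphate, 1.0 mM MgCl2, 1.0 mM GTP. 10 min at 37 °C, stopped with ice-cold water, filtered on DEAE-cellulose, scintillation counted. Percent inhibition versus no-inhibitor control.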

NCI-H460 = assay: Cytotoxicity against human NCI-H460 cells after 48 hrs by SRB assay; format: functional; conditions: NCI-H460, 48 h; how it was run: as §1
Tubulin (Homo sapiens) [3] = target: T1, Tubulin (Homo sapiens); assay: Displacement of [3H]colchicine from tubulin (unknown origin) at 1 uM after 10 mins by scintillation counting analysis; format: protein-complex assay
How it was run: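 Tubulin 1.0 µM incubated 10 min at 37 °C with 5.0 µM [3H]colchicine, 5% (v/v) DMSO and inhibitor at 1.0 µM, in 1.0 M monosodium glutamate pH 6.6, 0.5 mg/mL BSA, 0.1 M glucose-1-phosphate, 1.0 mM MgCl2, 1.0 mM GTP. Stopped with ice-cold water, DEAE-cellulose filter stacks, scintillation counting next day; percent inhibition versus no-inhibitor control.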

| Compound | IC50 [1] [µM] | GI50 (SK-OV-3) [µM] | GI50 (DU-145) [µM] | inhibition (Tubulin (Homo sapiens) [2]) [%] | GI50 (NCI-H460) [µM] | inhibition (Tubulin (Homo sapiens) [3]) [%] |
| --- | --- | --- | --- | --- | --- | --- |
| COc1ccc2c(C(=O)c3cccc([N+](=O)[O-])c3)c(-c3ccc(OC)c(O)c3)[nH]c2c1 | 19 | 2.65 | 7.11 | 21 | 15.7 | – |
| COc1ccc2c(C(=O)c3cccc(OC(F)(F)F)c3)c(-c3ccc(OC)c(O)c3)[nH]c2c1 | 3.7 | 0.283 | 2.99 | 19 | 3.57 | – |
| COc1ccc2c(C(=O)c3ccc([N+](=O)[O-])cc3)c(-c3ccc(OC)c(O)c3)[nH]c2c1 | > 20 | 21.1 | 8.16 | – | 16.8 | – |
| COc1ccc2c(C(=O)c3ccc(F)cc3)c(-c3ccc(OC)c(O)c3)[nH]c2c1 | > 20 | 15 | 10 | – | 49.6 | – |
| COc1ccc(/C=C\c2cc(OC)c(OC)c(OC)c2)cc1O [COMBRETASTATIN A4] | – | 0.00533 | 0.00484 | – | 0.00449 | – |
| COc1ccc2c(C(=O)c3cc(F)c(F)c(F)c3)c(-c3ccc(OC)c(O)c3)[nH]c2c1 | 7.5 | 19.8 | 10 | 26 | 5.54 | – |
| COc1ccc(-c2[nH]c3c(OC)c(OC)ccc3c2C(=O)c2cc(OC)c(OC)c(OC)c2)cc1O | 1.1 | 0.0119 | 0.0181 | 67 | 0.992 | 31 |
| COc1ccc2c(C(=O)c3cc(C(F)(F)F)cc(C(F)(F)F)c3)c(-c3ccc(OC)c(O)c3)[nH]c2c1 | 3.1 | 1.45 | 3.01 | 26 | 2.86 | – |
| COc1ccc2c(C(=O)c3ccc(OC(F)(F)F)cc3)c(-c3ccc(OC)c(O)c3)[nH]c2c1 | > 20 | 3.05 | 3.21 | – | 2.35 | – |
| COc1ccc(-c2[nH]c3cc(OC)c(OC)c(OC)c3c2C(=O)c2cc(OC)c(OC)c(OC)c2)cc1O | > 20 | 25.1 | 28.3 | – | 41.8 | – |
| COc1ccc2c(C(=O)c3cc([N+](=O)[O-])cc([N+](=O)[O-])c3)c(-c3ccc(OC)c(O)c3)[nH]c2c1 | > 20 | 4.35 | 5.52 | – | 4.08 | – |
| COc1ccc(-c2[nH]c3c(O)c(OC)ccc3c2C(=O)c2cc(OC)c(OC)c(OC)c2)cc1 | 1 | 0.264 | 0.309 | 85 | 0.177 | 51 |
| COc1ccc(-c2[nH]c3cc(O)ccc3c2C(=O)c2cc(OC)c(OC)c(OC)c2)cc1O | > 20 | 2.17 | 3.4 | – | 2.91 | – |
